ChEMBL document CHEMBL1123937, “(5Z)-7-(2,2-Dimethyl-4-phenyl-1,3-dioxan-cis-5-yl)heptenoi c acid: a specific thromboxane A2 receptor antagonist” (J Med Chem, 1987)

Experiments:
Rattus norvegicus [1] = species: Rattus norvegicus; assay: Ability to inhibit norepinephrine -induced contraction of isolated strips of rat aorta, […]; format: functional; details: read-out: pA2 (converted)
[2] = biological target: thromboxane A2 (TxA2) receptor (Cavia porcellus, UniProt A0A286Y4I8); assay: Ability to inhibit U-46,619-induced contraction of isolated strips of guinea pig tracheal chain, which is the measure of thromboxane receptor antagonism; format: functional; details: read-out: pA2 (converted)
Cavia porcellus [3] = species: Cavia porcellus; assay: Compound was tested for the concentration that inhibited the bronchoconstriction induced by U 46619 for a period exceeding 2 h.; format: functional
[4] = biological target: Thromboxane A2 receptor (Oryctolagus cuniculus); assay: Ability to inhibit U-46,619-induced contraction of isolated strips of rabbit thoracic aorta, which is the measure of thromboxane receptor antagonism; details: read-out: pA2 (converted)
Thromboxane A2 receptor = biological target: T1, Thromboxane A2 receptor (Rattus norvegicus, UniProt P34978); assay: Ability to inhibit U-46,619-induced contraction of isolated strips of rat aorta, which is the measure of thromboxane receptor antagonism; format: functional; details: read-out: pA2 (converted)
T1 sequence (P34978 whole entry): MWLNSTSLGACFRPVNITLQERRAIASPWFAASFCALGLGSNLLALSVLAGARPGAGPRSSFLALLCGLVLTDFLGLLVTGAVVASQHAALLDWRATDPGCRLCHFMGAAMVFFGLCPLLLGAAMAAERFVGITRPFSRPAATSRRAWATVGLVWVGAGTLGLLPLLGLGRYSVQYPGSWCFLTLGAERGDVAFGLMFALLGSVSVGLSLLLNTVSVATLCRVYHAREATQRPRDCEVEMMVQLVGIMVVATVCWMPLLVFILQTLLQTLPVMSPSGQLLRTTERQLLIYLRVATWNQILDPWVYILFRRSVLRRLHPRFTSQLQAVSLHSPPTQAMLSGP

Cavia porcellus [5] = species: Cavia porcellus; assay: Inhibition of the response to PGE-2 in guinea pig ileum was determined; format: functional; details: read-out: pA2 (converted)
Rattus norvegicus [6] = species: Rattus norvegicus; assay: Inhibition of the response to […] in rat colon was determined; format: functional; details: read-out: pA2 (converted)
Cavia porcellus [7] = species: Cavia porcellus; assay: Ability to inhibit relaxant effect of PGE-2 on guinea pig trachea was determined; format: functional; details: read-out: pA2 (converted)
Oryctolagus cuniculus [8] = species: Oryctolagus cuniculus; assay: Ability to inhibit the contractile effect of PGE-2 on rabbit aorta was determined; format: functional; details: read-out: pA2 (converted)
Homo sapiens [9] = species: Homo sapiens; assay: Ability to inhibit aggregate formation in human platelets induced by arachidonic acid.; format: functional
Rattus norvegicus [10] = species: Rattus norvegicus; assay: Ability to inhibit the contractile effect of PGD-2 on rat aorta was determined; format: functional; details: read-out: pA2 (converted)
Cavia porcellus [11] = species: Cavia porcellus; assay: Ability to inhibit the contractile effect of PGE-2 on guinea pig trachea; format: functional; details: read-out: pA2 (converted)
Oryctolagus cuniculus [12] = species: Oryctolagus cuniculus; assay: Ability to inhibit the contractile effect of […] on rabbit aorta was determined; format: functional; details: read-out: pA2 (converted)
Homo sapiens [13] = species: Homo sapiens; assay: Ability to inhibit aggregate formation in human platelets induced by collagen; format: functional
Cavia porcellus [14] = species: Cavia porcellus; assay: Ability to antagonise the actions of crude SRSA on guinea pig ileum was determined; format: functional; details: read-out: pA2 (converted)
Homo sapiens [15] = species: Homo sapiens; assay: Compound was tested for the concentration in human platelet -rich plasma that did not modify PGI-2 inhibition of ADP- induced aggregation.; format: functional
Cavia porcellus [16] = species: Cavia porcellus; assay: Ability to inhibit the contractile effect of PGF2-alpha on guinea pig trachea; details: read-out: pA2 (converted)
Oryctolagus cuniculus [17] = species: Oryctolagus cuniculus; assay: Compound was tested for the antagonist serotonin- and norepinephrine-induced contractions of rabbit aorta.; format: functional
Outline: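 Rabbit aortic strips contracted with serotonin or norepinephrine and tested in the presence of the antagonist at concentrations up to 2×10^-5 M.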

Structure (SMILES): CC1(C)OC[C@@H](C/C=C\CCCC(=O)O)[C@@H](c2ccccc2)O1
- Kb (Rattus norvegicus [1]): > 20 µM
- Kb [2]: 0.263 µM
- Activity (Cavia porcellus [3]): 5 mg/kg
- Kb [4]: 0.501 µM
- Kb (Thromboxane A2 receptor): 0.145 µM
- Kb (Cavia porcellus [5]): > 20 µM
- Kb (Rattus norvegicus [6]): > 20 µM
- Kb (Cavia porcellus [7]): > 20 µM
- Kb (Oryctolagus cuniculus [8]): 6.76 µM
- KB (Homo sapiens [9]): 1.42e-05
- Kb (Rattus norvegicus [10]): 1.95 µM
- Kb (Cavia porcellus [11]): 10.5 µM
- Kb (Oryctolagus cuniculus [12]): 1.62 µM
- KB (Homo sapiens [13]): 9.12e-06
- Kb (Cavia porcellus [14]): > 20 µM
- Concentration (Homo sapiens [15]): 100 µM
- Kb (Cavia porcellus [16]): 11.2 µM
- Concentration (Oryctolagus cuniculus [17]): 20 µM

Structure (SMILES): O=C(O)CCC/C=C\C[C@H]1COCO[C@@H]1c1ccccc1
- Kb [4]: > 20 µM

Structure (SMILES): O=C(O)CCC/C=C\C[C@@H]1COCO[C@@H]1c1ccccc1
- Kb [4]: 0.501 µM

Structure (SMILES): CC1(C)OC[C@H](C/C=C\CCCC(=O)O)[C@@H](c2ccccc2)O1
- Kb [4]: > 20 µM
